Only some compounds are listed: those with a hit (about 0.55% of all), similar ones and a draw of the others.
V1aR counter = V1a receptor agonism, counter-screen for OXTR agonists; P37288; CHO-V1R cells, Fluo-8 calcium fluorescence, agonist mode; 0% DMSO, 100% 3 nM vasopressin; activation, % at 3 µM; 0.25% of 320,000 active; AID 2797;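 active = activation above the mean activation of all tested compounds plus 3 SD, per screening run, cut at about 20% in these data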;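 note: signal is peak over basal fluorescence ratio across a 100 second FLIPR read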
Target sequence (P37288 whole entry, looked up): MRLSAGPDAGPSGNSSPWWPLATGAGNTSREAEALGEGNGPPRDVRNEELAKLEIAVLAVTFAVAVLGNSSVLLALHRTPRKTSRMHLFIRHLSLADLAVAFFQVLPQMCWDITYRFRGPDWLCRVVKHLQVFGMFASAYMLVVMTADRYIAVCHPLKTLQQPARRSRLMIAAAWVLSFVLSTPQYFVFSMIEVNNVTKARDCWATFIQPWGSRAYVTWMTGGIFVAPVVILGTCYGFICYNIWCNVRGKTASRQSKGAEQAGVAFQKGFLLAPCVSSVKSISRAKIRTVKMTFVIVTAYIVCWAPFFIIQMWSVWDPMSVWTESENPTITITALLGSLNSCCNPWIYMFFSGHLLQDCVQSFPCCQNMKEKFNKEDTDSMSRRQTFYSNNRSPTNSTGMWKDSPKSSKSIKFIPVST
TRPN1 ag = activates the zebrafish TRPN1 channel | 0.18% of 220,000 active | HEK293 zebrafish TRPN1-YFP, Fluo-8 calcium fluorescence; 100% = response to 87 µM carbachol | activation, % at 3 µM | AID 1424;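 active = activation above its plate's cutoff, the mean activation of test wells on that plate plus 3 SD, cut at about 19% in these data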
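Assay system: Zebrafish TRPN1-YFP in HEK293 cells | Incubation: Dye loading 1 h at 37 °C, then 30 min room temperature | Measured by: Kinetic Fluo-8 fluorescence, ex 470-495, em 515-575 nm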
TRPML3 agonist = human mucolipin-3 channel agonism. Q8TDD5. HEK293 TRPML3-YFP, Fluo-8 calcium fluorescence; 100% = the carbachol control signal. activation, % at 3 µM. 0.29% of 220,000 active;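 active = activation above its plate's cutoff, the mean activation of the plate's test wells plus 3 SD, cut at about 12% in these data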
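Test system – HEK293 line with stable expression of human TRPML3-YFP channel · Control set – carbachol 87 µM final as high control (100%), DMSO as low control (0%) · Signal – Fluo-8 calcium dye fluorescence, ex 470-495, em 515-575 nm · Incubation – 1-h 37 °C dye load, 5-s basal, 120-s post-compound reads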
OXTR potentiate = human OXTR potentiation. P30559. CHO-OTR cells, Fluo-8 calcium fluorescence, potentiator mode; 0% = oxytocin EC15, 100% = EC100. activation, % at 3 µM. 0.061% of 320,000 active. AID 2445;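 active = activation above that plate's cutoff, the mean activation of tested compounds plus 3 SD, cut at about 6.6% in these data, passing the limit was not always enough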
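test system = CHO-OTR cells, human receptor | compound = single-point 3.0 µM | schedule = 6 min compound pre-incubation at room temperature, 100 s kinetic read | signal = Fluo-8 no-wash calcium dye fluorescence, excitation 470-495 nm, emission 515-575 nm | repeats = single well per compound, singlicate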
OXTR ag = activates the human oxytocin receptor; activation, % at 3 µM; 0.32% of 320,000 active; CHO-OTR cells, Fluo-8 calcium fluorescence; normalized: DMSO 0%, oxytocin 100%; AID 2435;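 active = activation above the mean of all tested compounds plus 3 SD, cutoff set per screening run, cut at about 20% in these data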;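 note: peak over basal fluorescence ratio from a 100 s FLIPR kinetic read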
OXTR pot cf = confirmation of human oxytocin receptor potentiators. 180 tested, under 10 active. CHO-OTR cells, Fluo-8 calcium fluorescence, potentiation; scaled from low-dose to maximal oxytocin. shares compounds with OXTR potentiate. activation, % at 3 µM;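 active = mean percent activation over triplicates above a cutoff set from solvent-only control plates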;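 note: compounds tested in the presence of an EC15 dose of oxytocin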
V1aR agonist cf = confirmation of human vasopressin V1a receptor agonists; shares compounds with V1aR counter; CHO-V1R cells, Fluo-8 calcium fluorescence, agonist; activation, % at 3 µM; 20% of 180 active; AID 434964;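 active = average activation exceeds primary screen hit cutoff, cut at about 21% in these data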;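 note: peak over basal fluorescence ratio during a 100 s FLIPR read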
OXTR ag counter = activates oxytocin receptor in V1a agonist counter-screen | activation, % at 3 µM | CHO-OTR cells, Fluo-8 calcium fluorescence | shares compounds with V1aR counter | AID 434969 | 10% of 180 active;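 active = mean activation over three repeats above the cutoff from the earlier oxytocin receptor agonist screen, cut at about 20% in these data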;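 note: peak over minimum fluorescence ratio within a 100 second FLIPR read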
Numbers stand for hits; - = inactive; . = not tested or not shown.

SMILES | V1aR counter | TRPN1 ag | TRPML3 agonist | OXTR potentiate | OXTR ag | V1aR agonist cf | OXTR ag counter | others
CCOc1ccc(NC(=O)c2cccc(NC(=O)c3ccccc3)c2)cc1 | 50 | . | . | - | - | - | -
CC(NC(=O)Nc1ccc([N+](=O)[O-])cc1)C(c1ccccc1)N1CCOCC1 (stereo not given) | 52 | - | - | - | - | 26 | -
O=C(NC1CCCCCC1)C(=S)NCCc1ccccc1 | - | - | - | - | - | . | .
NS(=O)(=O)c1ccc2nc(NC(=O)Nc3ccc(F)cc3)sc2c1 | 24 | . | . | - | - | - | -
O=C1c2ccccc2C(=O)N1c1ccc(Cl)cc1 | - | - | - | - | - | . | .
CCc1ccc(S(=O)(=O)Nc2ccc(O)c3c(=O)cc(-c4ccccc4Cl)oc23)cc1 | - | . | . | - | - | . | .
COCCN1C(=O)/C(=C/c2ccc(N3CCCC3)cc2)SC1=S | 28 | - | - | - | - | 99 | 76
CCC(=O)Nn1c(C2CCC2)nc2ccccc2c1=O | - | . | . | 13 | - | . | . | OXTR pot cf=-
O=C(Cn1ncc2c([nH]c3ccccc32)c1=O)NCC1CCN(Cc2ccccc2F)CC1 | - | . | . | - | - | . | .
COc1cc(C(=O)NNC(=S)NC(=O)c2ccc3c(c2)OCO3)cc(OC)c1OC | - | - | - | - | - | . | .
Cc1nn(C)cc1S(=O)(=O)Nc1ccc(F)c(F)c1 | - | . | . | - | - | . | .
S=c1[nH]nc(-c2cccs2)n1/N=C/c1c(Cl)cccc1Cl | 27 | - | - | - | - | - | -
CCOC(=O)C(CC(=O)O)=C(c1ccccc1)c1ccccc1 | 21 | . | . | - | - | - | -
COc1ccc(-c2nnc(Nc3ccc(OC)c(C(=O)N4CCCCC4)c3)c3ccccc23)cc1 | - | - | - | 13 | - | . | . | OXTR pot cf=-
COc1cccc(OC)c1C(=O)Nn1c(C2CCC2)nc2ccccc2c1=O | - | - | - | - | - | . | .
CC(C)(C)NC(=O)c1ccc2nsnc2c1 | - | - | - | - | - | . | .
Cc1ccccc1-c1nc(CN(C)C(C)c2ccon2)c(C)o1 (stereo not given) | - | - | - | 13 | - | . | . | OXTR pot cf=-
Cc1ccc(N2C(=O)c3cccc4c(C(=O)O)ccc(c34)C2=O)cc1 | - | - | - | - | - | . | .
Cc1cc(C(F)(F)F)nc(SCC(=O)Nc2c(C)n(C)n(-c3ccccc3)c2=O)n1 | - | . | . | - | - | . | .
Cc1ccc(-c2oc3ccccc3c(=O)c2O)cc1 | - | - | - | - | - | . | .
O=C(CN(Cc1ccc(Cl)cc1)C(=O)c1csnn1)NCc1ccccc1 | - | . | . | - | - | . | .
O=C(NCCc1ccccc1)NC1CCCCC1 | - | - | - | 12 | - | . | . | OXTR pot cf=-
c1cc2c3c(cccc3c1)NC1(CCCCCC1)N2 | - | - | - | - | - | . | .
CC(C)n1cnnc1SCC(=O)NC(=O)c1ccccc1 | - | . | . | - | - | . | .
COc1ccc(OC)c2c1C(=O)c1ccccc1C2=O | 23 | - | - | - | - | 33 | 21
SMILES | V1aR counter | TRPN1 ag | TRPML3 agonist | OXTR potentiate | OXTR ag | V1aR agonist cf | OXTR ag counter | others
COC(=O)C1=C(C)N(Cc2ccccc2)C(=NCCc2c[nH]c3ccccc23)N[C@H]1c1cccc(C(F)(F)F)c1 | 20 | . | . | - | - | - | -
CC(NC(=O)Nc1ccc(Cl)c(Cl)c1)C(c1ccccc1)N1CCOCC1 (stereo not given) | 44 | - | - | - | - | 25 | -
CCCCN(C)CCNC(=O)C1CCN(S(=O)(=O)c2cccc3nsnc23)CC1 | - | . | . | - | - | . | .
CC(=O)c1cccc(CN2CCC(n3nccc3NC(=O)c3ccc4c(c3)OCO4)CC2)c1 | - | . | . | - | - | . | .
CC1(c2nnc(Cc3ccccc3)o2)CC(c2ccccc2[N+](=O)[O-])=NO1 (stereo not given) | - | . | . | - | - | . | .
CCOC(=O)/C(=C/c1ccco1)NC(=O)c1ccc(Br)o1 | - | - | - | - | - | . | .
CCOc1ccc(CONS(=O)(=O)c2ccc(NC(C)=O)cc2)cc1Cl | 23 | - | - | - | - | - | -
COc1cccc(/C=N/Nc2nc(Nc3ccccc3)nc(-n3nc(C)cc3C)n2)c1O | 21 | - | - | - | - | - | -
N#C/C(=C(/O)c1ccc([N+](=O)[O-])cc1)c1nc2ccccc2[nH]1 | - | - | - | - | - | . | .
CCCCCc1ccc(OCCCC[n+]2ccc(C)cc2)c(CCCCC)c1 | 22 | - | - | - | - | - | -
COc1ccc(N=C2NC(=O)S/C2=C\c2ccc(N(C)C)cc2)cc1 | 21 | - | - | - | - | 26 | 20
Cn1nc(C(=O)NCCCN2CCCCC2)c2c1-c1ccccc1S(=O)(=O)C2 | - | . | . | - | - | . | .
CC(C)(C)CC(=O)Nc1nnc(C(F)(F)F)s1 | - | - | - | - | - | . | .
c1cc2c3c(cccc3c1)NC1(CCC3(CC1)Nc1cccc4cccc(c14)N3)N2 | 32 | - | - | - | - | - | -
COc1cc(C(=O)NNC(=S)NC(=O)c2ccccc2C)cc(OC)c1OC | 29 | - | - | - | - | - | -
O=C(CCCC(=O)NCC1CCCO1)NCC1CCCO1 (stereo not given) | 20 | - | - | - | - | - | -
Cc1cc(NCc2ccccc2)nc2ccccc12 | 32 | - | - | - | - | - | -
CC(C)(C)n1nc2c(c1NC(=O)C1CC(=O)N(c3ccc(Cl)cc3)C1)CS(=O)(=O)C2 (stereo not given) | - | . | . | - | - | . | .
Cc1ccccc1-c1cc(C(=O)NCc2cccc(Br)c2)nn1CC1CC(c2cccc([N+](=O)[O-])c2)=NO1 (stereo not given) | - | . | . | - | - | . | .
COc1cc(/C=N/NC(=S)NCCN2CCOCC2)ccc1O | - | - | - | 12 | - | . | . | OXTR pot cf=-
O=C(O)c1ccc2c(c1)C(=O)N(Cc1ccc3c(c1)OCO3)C2=O | - | - | - | 11 | - | . | . | OXTR pot cf=-
CCC1Sc2ccc(S(=O)(=O)Nc3ccc(OC)cc3)cc2NC1=O (stereo not given) | 20 | . | . | - | - | - | -
O=C(CCCN=C1NS(=O)(=O)c2ccccc21)OCC(=O)c1ccc(Br)cc1 | 26 | . | . | - | - | - | -
CC(c1ccncc1)C(C)c1ccncc1 (stereo not given) | - | . | . | - | - | . | .
Cc1cc(NCc2ccccc2)c2ccccc2n1 | - | . | . | - | - | . | .
CCOc1ccc(OCCNC(=O)C(NC(=O)c2c(F)cccc2F)C(C)C)cc1 (stereo not given) | - | . | . | - | - | . | .
CC(C)c1ccc(NC(=O)C2CCC(CNC(=O)[C@@H]3Cc4ccccc4CN3)CC2)cc1 (stereo not given in full) | 24 | . | . | - | - | - | -
